Measured values taken from ChEMBL document CHEMBL4270573, “Novel nicotinoyl pyrazoline derivates bearing N-methyl indole moiety as antitumor agents: Design, synthesis and evaluation” (Eur J Med Chem, 2018).
Calls of active or inactive are those of the source. No cut-off for these calls is given here.

Experiments:
[1] = tested on: HepG2; assay: Growth inhibition of human HepG2 cells after 48 hrs by MTT assay; format: functional; conditions: HepG2, 48 h
In short: (§1)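 Proliferation read-out; GI50 taken as the concentration giving 50% reduction of cancer cell proliferation.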

[2] = tested on: HeLa; assay: Growth inhibition of human HeLa cells after 48 hrs by MTT assay; format: functional; in short: as §1
[3] = tested on: A549; assay: Growth inhibition of human A549 cells after 48 hrs by MTT assay; format: functional; conditions: A549, 48 h; in short: as §1
[4] = Cytotoxicity against HEK293T cells assessed as reduction in cell viability after 48 hrs by MTT assay; format: cell-based, HEK-293T; conditions: human
[5] = tested on: MCF7; assay: Growth inhibition of human MCF7 cells after 48 hrs by MTT assay; format: functional; conditions: MCF7, 48 h; in short: as §1
[6] = Inhibition of porcine brain tubulin polymerization measured over 30 mins; design: species or system Sus scrofa
[7] = species: Bos taurus; assay: Inhibition of colchicine binding to calf brain tubulin preincubated for 1 hr followed by colchicine addition measured after 1 hr by UPLC-MS/MS analysis
[8] = tested on: HeLa; assay: Antitumor activity against human HeLa cells xenografted in nude mouse assessed as loose and irregular arrangement of tumor cells at 10 mg/kg, ip after 14 days by hematoxylin and eosin staining based microscopic analysis; format: functional, organism-based
In short: (§2)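 Excised tumours and heart, liver, kidney and spleen were H&E-stained and examined microscopically. Tumour scoring covered cell arrangement and necrosis. Organ scoring covered inflammatory infiltration, edema, necrosis and cell morphology.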

[9] = tested on: HeLa; assay: Antitumor activity against human HeLa cells xenografted in nude mouse assessed as tumor weight at 10 mg/kg, ip after 14 days (reference value: 1.54 g); format: functional
[10] = tested on: HeLa; assay: Antitumor activity against human HeLa cells xenografted in nude mouse assessed as necrosis of tumor cells at 10 mg/kg, ip after 14 days by hematoxylin and eosin staining based microscopic analysis; format: functional, organism-based; in short: as §2
[11] = tested on: HeLa; assay: Antitumor activity against human HeLa cells xenografted in nude mouse assessed as tumor volume at 10 mg/kg, ip after 14 days (reference value: 2292.17 mm3); format: functional
[12] = molecular target: T1, Tubulin (Homo sapiens) (UniProt P68371+Q9H4B7+P0DPH7+P68366+Q13509+Q71U36+P04350+Q3ZCM7+P07437+P68363+Q9BQE3+Q6PEY2+Q13885+Q9BVA1+Q9BUF5); assay: Inhibition of tubulin polymerization in human HepG2 cells assessed as abnormal microtubule network formation at 0.04 uM after 12 hrs by DAPI staining based immunofluorescence confocal laser scanning microscopic analysis; format: cell-based
[13] = molecular target: T1, Tubulin (Homo sapiens); assay: Inhibition of tubulin polymerization in human HeLa cells assessed as abnormal microtubule network formation at 0.04 uM after 12 hrs by DAPI staining based immunofluorescence confocal laser scanning microscopic analysis; format: cell-based

For `COc1ccc2c(c1)c(C1CC(c3ccc(Br)cc3)=NN1C(=O)c1ccc(OC)nc1)cn2C` (configuration not stated), the GI50 [1] was > 10 µM, the GI50 [2] was > 10 µM and the GI50 [3] was > 10 µM. The CC50 at 48 h [4] was > 300 µM, the GI50 [5] was 6.96 µM and the IC50 [6] was 19.3 µM.

Compound `COc1cccc(C2=NN(C(=O)c3ccc(OC)nc3)C(c3cn(C)c4ccc(OC)cc34)C2)c1` (configuration not stated) has a GI50 [1] of 0.19 µM, a GI50 [2] of 0.34 µM and a GI50 [3] of 0.47 µM. The CC50 at 48 h [4] was > 300 µM, the GI50 [5] was 0.13 µM and the IC50 [6] was 1.9 µM.

`Cc1ccc(C(=O)N2N=C(c3ccccc3)CC2c2cn(C)c3ccccc23)cn1` (configuration not stated) gave a GI50 [1] of 1.22 µM, a GI50 [2] of 2.39 µM and a GI50 [3] of 1.19 µM. The CC50 at 48 h [4] was 154 µM, the GI50 [5] was 4.01 µM and the IC50 [6] was 13.2 µM.

For `COc1cc(C2=NN(C(=O)c3cccnc3)C(c3cn(C)c4ccc(Br)cc34)C2)cc(OC)c1OC` (configuration not stated), the GI50 [1] was > 10 µM, the GI50 [2] was > 10 µM and the GI50 [3] was > 10 µM. The CC50 at 48 h [4] was 131 µM, the GI50 [5] was > 10 µM and the IC50 [6] was > 40 µM.

In the case of `COc1cccc(C2=NN(C(=O)c3cccnc3)C(c3cn(C)c4ccc(OC)cc34)C2)c1` (configuration not stated), the GI50 [1] is reported as 0.91 µM, the GI50 [2] is reported as 1.27 µM and the GI50 [3] is reported as 1.02 µM. It also gave a CC50 at 48 h [4] of 125 µM, a GI50 [5] of 0.81 µM and an IC50 [6] of 2.1 µM.

For `Cn1cc(C2CC(c3ccccc3)=NN2C(=O)c2cccnc2)c2ccccc21` (configuration not stated), the GI50 [1] was 4.63 µM, the GI50 [2] was > 10 µM and the GI50 [3] was > 10 µM. For the same compound, the CC50 at 48 h [4] was > 300 µM, the GI50 [5] was 7.2 µM and the IC50 [6] was 26.7 µM.

With `COc1ccc(/C=C\c2cc(OC)c(OC)c(OC)c2)cc1O` [COMBRETASTATIN A4] the inhibition [7] was “Active”, the GI50 [1] was 0.17 µM and the GI50 [2] was 0.092 µM. The GI50 [3] was 0.31 µM, the Activity [8] was “Active” and the Activity [9] was 0.59 g. The CC50 at 48 h [4] was > 300 µM, the GI50 [5] was 0.14 µM and the Activity [10] was “Active”. For the same compound, the IC50 [6] was 2.1 µM and the Activity [11] was 918.61 mm3.

For `COc1ccc2c(c1)c(C1CC(c3ccc(F)cc3)=NN1C(=O)c1ccc(OC)nc1)cn2C` (configuration not stated), the GI50 [1] was 0.22 µM, the GI50 [2] was 0.41 µM and the GI50 [3] was 0.71 µM. For the same compound, the CC50 at 48 h [4] was > 300 µM, the GI50 [5] was 0.48 µM and the IC50 [6] was 2.6 µM.

For `Cn1cc(C2CC(c3ccccc3)=NN2C(=O)c2ccncc2)c2ccccc21` (configuration not stated), the GI50 [1] was 0.63 µM, the GI50 [2] was 0.59 µM and the GI50 [3] was 0.99 µM. The CC50 at 48 h [4] was 97.3 µM, the GI50 [5] was 1.11 µM and the IC50 [6] was > 40 µM.

In the case of `COc1ccc(C2=NN(C(=O)c3ccc(OC)nc3)C(c3cn(C)c4ccc(OC)cc34)C2)cc1` (configuration not stated), the GI50 [1] is reported as 0.23 µM, the GI50 [2] is reported as 0.18 µM and the GI50 [3] is reported as 0.45 µM. For the same compound, the CC50 at 48 h [4] was > 300 µM, the GI50 [5] was 0.56 µM and the IC50 [6] was 2.3 µM.

Work on `Cn1cc(C2CC(c3ccccc3)=NN2C(=O)c2ccc(Cl)nc2)c2ccccc21` (configuration not stated) yielded a GI50 [1] of 7.91 µM, a GI50 [2] of 8.31 µM and a GI50 [3] of 8.46 µM. The CC50 at 48 h [4] was > 300 µM, the GI50 [5] was 9.25 µM and the IC50 [6] was 31.7 µM.

`Cn1cc(C2CC(c3ccc(Cl)cc3)=NN2C(=O)c2cccnc2)c2cc(Br)ccc21` (configuration not stated) showed a GI50 [1] of 5.8 µM, a GI50 [2] of 5.2 µM and a GI50 [3] of 7.65 µM. The CC50 at 48 h [4] was > 300 µM, the GI50 [5] was 8.1 µM and the IC50 [6] was 19.4 µM.

With `COc1ccc2c(c1)c(C1CC(c3ccccc3)=NN1C(=O)c1ccc(OC)nc1)cn2C` (configuration not stated) the GI50 [1] was 1.33 µM, the GI50 [2] was 1.1 µM and the GI50 [3] was 1.11 µM. For the same compound, the CC50 at 48 h [4] was > 300 µM, the GI50 [5] was 0.99 µM and the IC50 [6] was 2.9 µM.

For `COc1ccc(C2=NN(C(=O)c3ccncc3)C(c3cn(C)c4ccc(Br)cc34)C2)cc1OC` (configuration not stated), the GI50 [1] was > 10 µM, the GI50 [2] was > 10 µM and the GI50 [3] was 4.25 µM. For the same compound, the CC50 at 48 h [4] was > 300 µM, the GI50 [5] was > 10 µM and the IC50 [6] was 17.8 µM.

In the case of `COc1cc(C2=NN(C(=O)c3ccc(C)nc3)C(c3cn(C)c4ccccc34)C2)cc(OC)c1OC` (configuration not stated), the GI50 [1] is reported as 0.31 µM, the GI50 [2] is reported as 0.21 µM and the GI50 [3] is reported as 0.23 µM. For the same compound, the CC50 at 48 h [4] was > 300 µM, the GI50 [5] was 0.18 µM and the IC50 [6] was 2.3 µM.

`COc1ccc(C(=O)N2N=C(c3ccccc3)CC2c2cn(C)c3ccccc23)cn1` (configuration not stated) gave a GI50 [1] of 3.13 µM, a GI50 [2] of 3.98 µM and a GI50 [3] of 3.04 µM. For the same compound, the CC50 at 48 h [4] was > 300 µM, the GI50 [5] was 4.31 µM and the IC50 [6] was 9.7 µM.

For `COc1ccc(C2=NN(C(=O)c3cccnc3)C(c3cn(C)c4ccc(Br)cc34)C2)cc1OC` (configuration not stated), the GI50 [1] was 2.45 µM, the GI50 [2] was 2.09 µM and the GI50 [3] was 2.38 µM. The CC50 at 48 h [4] was > 300 µM, the GI50 [5] was 1.17 µM and the IC50 [6] was 5.6 µM.

Compound `Cn1cc(C2CC(c3ccc(F)cc3)=NN2C(=O)c2cccnc2)c2cc(Br)ccc21` (configuration not stated) has a GI50 [1] of 0.48 µM, a GI50 [2] of 0.63 µM and a GI50 [3] of 1.38 µM. The CC50 at 48 h [4] was > 300 µM, the GI50 [5] was 0.48 µM and the IC50 [6] was 5.2 µM.

With `Cn1cc(C2CC(c3ccc(Br)cc3)=NN2C(=O)c2cccnc2)c2cc(Br)ccc21` (configuration not stated) the GI50 [1] was 6.91 µM, the GI50 [2] was > 10 µM and the GI50 [3] was > 10 µM. The CC50 at 48 h [4] was > 300 µM, the GI50 [5] was 11.8 µM and the IC50 [6] was 18.4 µM.

With `COc1ccc2c(c1)c(C1CC(c3cc(OC)c(OC)c(OC)c3)=NN1C(=O)c1ccc(OC)nc1)cn2C` (configuration not stated) the GI50 [1] was > 10 µM, the GI50 [2] was > 10 µM and the GI50 [3] was > 10 µM. The CC50 at 48 h [4] was > 300 µM, the GI50 [5] was > 10 µM and the IC50 [6] was > 40 µM.

With `COc1ccc2c(c1)c(C1CC(c3ccc(Cl)cc3)=NN1C(=O)c1ccc(OC)nc1)cn2C` (configuration not stated) the GI50 [1] was 2.08 µM, the GI50 [2] was 2.26 µM and the GI50 [3] was 3.39 µM. For the same compound, the CC50 at 48 h [4] was > 300 µM, the GI50 [5] was 3.71 µM and the IC50 [6] was 15.6 µM.

In the case of `Cn1cc(C2CC(c3ccccc3)=NN2C(=O)c2cccnc2Cl)c2ccccc21` (configuration not stated), the GI50 [1] is reported as > 10 µM, the GI50 [2] is reported as > 10 µM and the GI50 [3] is reported as > 10 µM. The CC50 at 48 h [4] was > 300 µM, the GI50 [5] was > 10 µM and the IC50 [6] was > 40 µM.

In the case of `COc1ccc2c(c1)c(C1CC(c3ccccc3)=NN1C(=O)c1cccnc1)cn2C` (configuration not stated), the GI50 [1] is reported as 5.11 µM, the GI50 [2] is reported as 3.59 µM and the GI50 [3] is reported as > 10 µM. For the same compound, the CC50 at 48 h [4] was > 300 µM, the GI50 [5] was 1.16 µM and the IC50 [6] was 4.3 µM.

With `CC(=O)O[C@H]1C(=O)[C@@]2(C)[C@H]([C@H](OC(=O)c3ccccc3)[C@]3(O)C[C@H](OC(=O)[C@H](O)[C@@H](NC(=O)c4ccccc4)c4ccccc4)C(C)=C1C3(C)C)[C@]1(OC(C)=O)CO[C@@H]1C[C@@H]2O` the inhibition [12] was “inactive” and the inhibition [13] was “inactive”.

Compound `COc1ccc(C2=NN(C(=O)c3cccnc3)C(c3cn(C)c4ccc(Br)cc34)C2)cc1` (configuration not stated) has a GI50 [1] of 0.54 µM, a GI50 [2] of 0.89 µM and a GI50 [3] of 1.19 µM. The CC50 at 48 h [4] was > 300 µM, the GI50 [5] was 1.56 µM and the IC50 [6] was 4.5 µM.

For `Cn1cc(C2CC(c3ccccc3)=NN2C(=O)c2cccnc2)c2cc(Br)ccc21` (configuration not stated), the GI50 [1] was 2.52 µM, the GI50 [2] was 1.73 µM and the GI50 [3] was 1.6 µM. The CC50 at 48 h [4] was > 300 µM, the GI50 [5] was 1.52 µM and the IC50 [6] was 3.4 µM.
